# Measurements taken from ChEMBL document CHEMBL3627676, “Modulation of disulfide dual ENKephalinase inhibitors (DENKIs) activity by a transient N-protection for pain alleviation by oral route” (Eur J Med Chem, 2015).
# Calls of active or inactive are those of the source.
# Columns and labels:
# Mus musculus [1] = assay: Antinociceptive activity in iv dosed OF1 mouse assessed as increase in jump latency by hot plate test; assay type: functional, organism-based
# Procedure, shortened: (§1)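 Hot plate in male OF1 mice. 10 mg/kg given iv in EtOH/Cremophor/H2O (1/1/8) or EtOH/Tween 80/H2O (1/1/8). Jump latency recorded with a 240 s cut-off over a time course. n = 6 per group.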
# Mus musculus [2] = assay: Analgesic activity in OF1 mouse assessed as decrease in hindpaw licking at 50 mg/kg ,po administered 150 mins prior to formalin challenge by formalin test; assay type: functional; set-up: scale not given: the % may be the effect or the level left
# Procedure, shortened: (§2)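 Male OF1 mice, 25e32 g, 50 mg/kg given orally in ethanol/0.5% methylcellulose in water (1.5/98.5) before formalin. After 30 min adaptation, 20 µL of 5% formalin injected s.c. into the hindpaw. Licking/biting of the injected paw timed by stop-watch during the early phase (0–5 min). Analgesia (%) versus vehicle, n = 6–8 per group.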
# Mus musculus [3] = assay: Antinociceptive activity in po dosed OF1 mouse assessed as increase in jump latency by hot plate test; assay type: functional, organism-based
# Procedure, shortened: (§3)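 Hot plate test in male OF1 mice (20–25 g). 150 mg/kg given per os in EtOH/PEG400/H2O (1/4/5). Jump latency recorded by stop-watch, cut-off 240 s, followed over time. Mean ± sem, n = 7–8 per group.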
# Mus musculus [4] = assay: Analgesic activity in OF1 mouse assessed as decrease in hindpaw licking at 50 mg/kg ,po administered 90 mins prior to formalin challenge by formalin test; assay type: functional; set-up: scale not given: the % may be the effect or the level left; procedure, shortened: as §2
# Mus musculus [5] = assay: Analgesic activity in OF1 mouse assessed as decrease in hindpaw licking at 50 mg/kg ,po administered 210 mins prior to formalin challenge by formalin test relative to control; assay type: functional, organism-based; procedure, shortened: as §2
# Aminopeptidase N = Aminopeptidase N (Homo sapiens, UniProt P15144); assay: Inhibition of recombinant human Aminopeptidase N using L-Ala-beta-NA as substrate preincubated for 30 mins followed by substrate addition measured after 30 mins by fluorometry
# Plasma [6] = assay: Drug level in Sprague-Dawley rat plasma treated with 1-(1-{2-[(1-Ethoxycarbonyloxy-ethoxycarbonylmethyl)-carbamoyl]-3-phenyl-propyldisulfanylmethyl}-3-methylsulfanyl-propylcarbamoyloxy)-ethyl isobutyrate at 800 uM incubated for 1 to 60 mins by LC/MS analysis; assay type: ADME, cell-free
# Procedure, shortened: (§4)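 Prodrug at 800 µM final concentration incubated at 37 °C in male Sprague-Dawley rat plasma (heparin lithium; 66 mg protein/mL) for 1, 5, 15, 30 and 60 min. Reaction stopped with absolute EtOH. Parent and metabolites monitored by LC/MS, in triplicate.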
# Mus musculus [7] = assay: Antiallodynic activity in po dosed OF1 mouse partial sciatic nerve ligation model assessed as increase in mechanical threshold to pressure after 120 mins by von Frey test; assay type: functional, organism-based
# Procedure, shortened: (§5)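 PSNL mice (male OF1, 16–18 g; partial sciatic ligation of 33–50% under isoflurane). Oral gavage at 12.5, 25 or 50 mg/kg in EtOH/0.5% methylcellulose (1.5/98.5). Von Frey up-down withdrawal thresholds measured on ipsilateral and contralateral paws before dosing and at 30, 60 and 120 min. Kruskal-Wallis with Dunn's test.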
# Mus musculus [8] = assay: Antiallodynic activity in po dosed OF1 mouse partial sciatic nerve ligation model assessed as increase in mechanical threshold to pressure at 25 mg/kg, po after 30 mins by von Frey test; assay type: functional; procedure, shortened: as §5
# Mus musculus [9] = assay: Antiallodynic activity in po dosed OF1 mouse partial sciatic nerve ligation model assessed as increase in mechanical threshold to pressure at 25 mg/kg, po after 60 mins by von Frey test; assay type: functional; procedure, shortened: as §5
# Mus musculus [10] = assay: Antiallodynic activity in po dosed OF1 mouse partial sciatic nerve ligation model assessed as increase in mechanical threshold to pressure at 25 mg/kg, po after 120 mins by von Frey test; assay type: functional; procedure, shortened: as §5
# Mus musculus [11] = assay: Antiallodynic activity in po dosed OF1 mouse partial sciatic nerve ligation model assessed as increase in mechanical threshold to pressure after 60 mins by von Frey test; assay type: functional, organism-based; procedure, shortened: as §5
# Mus musculus [12] = assay: Antiallodynic activity in po dosed OF1 mouse partial sciatic nerve ligation model assessed as increase in mechanical threshold to pressure after 30 mins by von Frey test; assay type: functional, organism-based; procedure, shortened: as §5
# Mus musculus [13] = assay: Antiallodynic activity in OF1 mouse partial sciatic nerve ligation model assessed as increase in mechanical threshold to pressure at 50 mg/kg, po after 45 to 60 mins by von Frey test; assay type: functional, organism-based
# Neprilysin = Neprilysin (Homo sapiens, UniProt P08473); assay: Inhibition of recombinant human Neprilysin using Suc-Ala-Ala-Phe-AMC as substrate preincubated for 30 mins followed by substrate addition measured after 30 mins by fluorometry
# Mus musculus [14] = assay: Antihyperalgesic activity in OF1 mouse partial sciatic nerve ligation model assessed as increase in […] threshold to thermal stimuli at 50 mg/kg, po measured at 90 mins by planar test relative to control; assay type: functional
# Procedure, shortened: (§6)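 Male OF1 PSNL mice given 50 mg/kg orally in EtOH/0.5% methylcellulose in water (1.5/98.5). Thermal hyperalgesia assessed by plantar test as paw withdrawal to a thermal stimulus, expressed relative to the contralateral paw, at time points up to 150 min.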
# Mus musculus [15] = assay: Antiallodynic activity in OF1 mouse partial sciatic nerve ligation model assessed as increase in mechanical threshold to pressure at 50 mg/kg, po after 150 mins by von Frey test; assay type: functional
# Procedure, shortened: (§7)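 PSNL in male OF1 mice (16–18 g): under isoflurane, a tight ligation placed around 33–50% of the right sciatic nerve. 50 mg/kg given by oral gavage in EtOH/0.5% methylcellulose (1.5/98.5). Paw withdrawal threshold (g) measured with von Frey filaments by up-down method before dosing and at 45, 90 and 150 min. n = 5–7 per group.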
# Mus musculus [16] = assay: Antihyperalgesic activity in OF1 mouse partial sciatic nerve ligation model assessed as increase in […] threshold to thermal stimuli at 50 mg/kg, po measured upto 150 mins by planar test; assay type: functional, organism-based; procedure, shortened: as §6
# Mus musculus [17] = assay: Antiallodynic activity in OF1 mouse partial sciatic nerve ligation model assessed as increase in mechanical threshold to pressure at 50 mg/kg, po after 90 mins by von Frey test; assay type: functional; procedure, shortened: as §7
# Mus musculus [18] = assay: Antiallodynic activity in OF1 mouse partial sciatic nerve ligation model assessed as increase in mechanical threshold to pressure at 50 mg/kg, po after 45 mins by von Frey test; assay type: functional; procedure, shortened: as §7
# Plasma [19] = assay: Prodrug conversion in Sprague-Dawley rat plasma assessed as formation of (S)-2-((S)-3-(((S)-2-amino-4-(methylthio)butyl)disulfanyl)-2-benzylpropanamido)propanoic acid at 800 uM incubated for 1 to 60 mins by LC/MS analysis; assay type: ADME, cell-free; procedure, shortened: as §4
# Plasma [20] = assay: Prodrug conversion in Sprague-Dawley rat plasma assessed as formation of 1-{1-[2-(Carboxymethyl-carbamoyl)-3-phenyl-propyldisulfanylmethyl]-3-methylsulfanyl-propylcarbamoyloxy}-ethyl isobutyrate at 800 uM incubated for 1 to 60 mins by LC/MS analysis; assay type: ADME, cell-free; procedure, shortened: as §4
# Mus musculus [21] = assay: Analgesic activity in OF1 mouse assessed as decrease in hindpaw licking at 50 mg/kg ,po administered 120 mins prior to formalin challenge by formalin test; assay type: functional; set-up: scale not given: the % may be the effect or the level left; procedure, shortened: as §2
# Mus musculus [22] = assay: Antinociceptive activity in OF1 mouse assessed as increase in jump latency at 10 mg/kg, iv by hot plate test; assay type: functional, organism-based; procedure, shortened: as §1
# Mus musculus [23] = assay: Analgesic activity in OF1 mouse assessed as decrease in hindpaw licking at 50 mg/kg ,po administered 60 mins prior to formalin challenge by formalin test; assay type: functional; set-up: scale not given: the % may be the effect or the level left; procedure, shortened: as §2
# Mus musculus [24] = assay: Antinociceptive activity in OF1 mouse assessed as increase in jump latency at 150 mg/kg, po by hot plate test; assay type: functional, organism-based; procedure, shortened: as §3
# Plasma [25] = assay: Prodrug conversion in Sprague-Dawley rat plasma assessed as formation of PL37 at 800 uM incubated for 1 to 60 mins by LC/MS analysis; assay type: ADME, cell-free; procedure, shortened: as §4
# Mus musculus [26] = assay: Analgesic activity in OF1 mouse assessed as decrease in hindpaw licking at 50 mg/kg ,po administered 20 mins prior to formalin challenge by formalin test; assay type: functional; set-up: scale not given: the % may be the effect or the level left; procedure, shortened: as §2
# Sequence of Aminopeptidase N (P15144 whole entry): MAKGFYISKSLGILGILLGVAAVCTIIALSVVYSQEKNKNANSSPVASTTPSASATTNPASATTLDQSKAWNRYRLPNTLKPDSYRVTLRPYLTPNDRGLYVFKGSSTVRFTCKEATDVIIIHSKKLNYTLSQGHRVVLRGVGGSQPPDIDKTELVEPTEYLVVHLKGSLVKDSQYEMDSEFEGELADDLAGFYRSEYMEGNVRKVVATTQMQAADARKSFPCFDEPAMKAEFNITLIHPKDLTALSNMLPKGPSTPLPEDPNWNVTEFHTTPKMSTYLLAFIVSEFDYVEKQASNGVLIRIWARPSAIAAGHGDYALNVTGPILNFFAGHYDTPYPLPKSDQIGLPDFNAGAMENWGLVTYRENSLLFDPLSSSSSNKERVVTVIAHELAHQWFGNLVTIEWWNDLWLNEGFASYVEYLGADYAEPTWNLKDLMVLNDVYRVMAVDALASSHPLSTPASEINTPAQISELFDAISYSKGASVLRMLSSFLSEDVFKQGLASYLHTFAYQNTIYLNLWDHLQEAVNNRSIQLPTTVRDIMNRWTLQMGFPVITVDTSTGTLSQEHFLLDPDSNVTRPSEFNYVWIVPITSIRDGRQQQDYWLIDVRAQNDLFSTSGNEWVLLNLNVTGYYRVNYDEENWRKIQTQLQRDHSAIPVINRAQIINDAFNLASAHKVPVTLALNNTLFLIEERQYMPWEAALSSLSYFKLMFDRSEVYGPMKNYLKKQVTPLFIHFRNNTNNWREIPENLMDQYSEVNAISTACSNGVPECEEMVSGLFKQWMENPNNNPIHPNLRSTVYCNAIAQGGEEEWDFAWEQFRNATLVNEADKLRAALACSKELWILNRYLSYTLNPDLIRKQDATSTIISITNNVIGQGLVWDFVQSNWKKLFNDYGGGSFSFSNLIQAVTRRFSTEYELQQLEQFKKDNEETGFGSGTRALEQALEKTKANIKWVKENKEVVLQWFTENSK
# Sequence of Neprilysin (P08473 whole entry): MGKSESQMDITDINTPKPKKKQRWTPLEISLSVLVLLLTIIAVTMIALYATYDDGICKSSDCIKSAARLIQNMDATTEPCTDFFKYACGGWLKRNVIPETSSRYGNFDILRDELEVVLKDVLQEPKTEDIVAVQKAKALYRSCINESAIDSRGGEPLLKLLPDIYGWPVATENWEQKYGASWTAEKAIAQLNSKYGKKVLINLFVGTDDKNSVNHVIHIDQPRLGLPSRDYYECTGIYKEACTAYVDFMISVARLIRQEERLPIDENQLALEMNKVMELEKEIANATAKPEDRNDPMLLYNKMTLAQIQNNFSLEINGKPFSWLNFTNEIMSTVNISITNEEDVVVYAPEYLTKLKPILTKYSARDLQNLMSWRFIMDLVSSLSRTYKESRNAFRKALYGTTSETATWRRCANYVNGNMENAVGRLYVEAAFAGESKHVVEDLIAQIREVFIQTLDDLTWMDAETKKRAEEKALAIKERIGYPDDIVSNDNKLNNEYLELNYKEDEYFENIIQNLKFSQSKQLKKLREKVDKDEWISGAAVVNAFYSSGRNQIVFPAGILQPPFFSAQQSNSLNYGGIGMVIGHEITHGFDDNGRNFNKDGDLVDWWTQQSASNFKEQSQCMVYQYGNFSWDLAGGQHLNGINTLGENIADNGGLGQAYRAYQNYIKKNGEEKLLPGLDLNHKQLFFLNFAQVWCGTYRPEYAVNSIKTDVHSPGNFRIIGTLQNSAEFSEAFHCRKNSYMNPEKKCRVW
Compound,Activity (Mus musculus [1]),Activity (Mus musculus [2]) [%],Activity (Mus musculus [3]),Activity (Mus musculus [4]) [%],Activity (Mus musculus [5]),also measured
CC(OC(=O)N[C@@H](CC[S+](C)[O-])CSSC[C@@H](Cc1ccccc1)C(=O)NCC(=O)OCc1ccccc1)OC(=O)C(C)C (some centres undefined),inactive,38,inactive,39,inactive,–
O=C(O)CNC(=O)C(CS)Cc1ccccc1 (centres undefined) [THIORPHAN],–,–,–,–,–,Ki (Aminopeptidase N): > 10 µM
CSCC[C@H](N)CSSC[C@@H](Cc1ccccc1)C(=O)NCC(=O)O,–,–,Active,–,–,Drug metabolism (Plasma [6]): metabolite_detected
CC(OC(=O)N[C@@H](CC[S+](C)[O-])CSSC[C@@H](Cc1ccccc1)C(=O)NCC(=O)O)OC(=O)C(C)C (some centres undefined),inactive,38,inactive,39,inactive,Activity (Mus musculus [7]): Dose-dependent effect; Activity (Mus musculus [8]): 40%; Activity (Mus musculus [9]): 52%; Activity (Mus musculus [10]): 63%; Activity (Mus musculus [11]): Dose-dependent effect; Activity (Mus musculus [12]): Dose-dependent effect; Activity (Mus musculus [13]): Active
C[S+]([O-])CC[C@H](N)CS (some centres undefined),–,–,–,–,–,Ki (Neprilysin): > 10 µM
CSCC[C@@H](CSSC[C@@H](Cc1ccccc1)C(=O)NCC(=O)O)NC(=O)OC(C)OC(=O)C(C)C (some centres undefined),inactive,31,inactive,34,inactive,Activity (Mus musculus [14]): 100%; Activity (Mus musculus [15]): 18%; Activity (Mus musculus [16]): Active; Activity (Mus musculus [17]): 56%; Drug metabolism (Plasma [6]): metabolite_detected; Activity (Mus musculus [18]): 64%
CC(OC(=O)N[C@@H](CC[S+](C)[O-])CSSCC1(C(=O)N[C@@H](CC(=O)O)C(=O)O)CCCC1)OC(=O)C(C)C (some centres undefined),inactive,47,inactive,46,inactive,–
C[S+]([O-])CC[C@H](N)CSSC[C@@H](Cc1ccccc1)C(=O)NCC(=O)OCc1ccccc1 (some centres undefined),–,–,Active,–,–,–
CCOC(=O)OC(C)OC(=O)CNC(=O)[C@@H](CSSC[C@@H](N)CC[S+](C)[O-])Cc1ccccc1 (some centres undefined),–,–,Active,–,–,–
C[S+]([O-])CC[C@H](N)CSSC[C@@H](Cc1ccccc1)C(=O)NCC(=O)O (some centres undefined),–,–,Active,–,–,–
O=C(O)C[C@H](NC(=O)C1(CS)CCCC1)C(=O)O,–,–,–,–,–,Ki (Aminopeptidase N): > 10 µM
CCOC(=O)OC(C)OC(=O)CNC(=O)[C@@H](CSSC[C@H](CCSC)NC(=O)OC(C)OC(=O)C(C)C)Cc1ccccc1 (some centres undefined),–,30,–,32,inactive,Drug metabolism (Plasma [19]): metabolite_detected; Drug metabolism (Plasma [20]): metabolite_detected; Activity (Mus musculus [21]): 31%; Activity (Mus musculus [22]): inactive; Activity (Mus musculus [23]): 56%; Activity (Mus musculus [24]): inactive; Drug metabolism (Plasma [25]): metabolite_notdetected; Activity (Mus musculus [26]): 25%
C[S+]([O-])CC[C@H](N)CSSCC1(C(=O)N[C@@H](CC(=O)O)C(=O)O)CCCC1 (some centres undefined),–,–,Active,–,–,–
CSCC[C@@H](CSSC[C@@H](Cc1ccccc1)C(=O)NCC(=O)OCc1ccccc1)NC(=O)OC(C)OC(=O)C(C)C (some centres undefined),inactive,26,inactive,34,inactive,–
CCOC(=O)OC(C)OC(=O)CNC(=O)[C@@H](CSSC[C@H](CC[S+](C)[O-])NC(=O)OC(C)OC(=O)C(C)C)Cc1ccccc1 (some centres undefined),inactive,38,inactive,39,inactive,–
CSCC[C@H](N)CSSC[C@@H](Cc1ccccc1)C(=O)NCC(=O)OCc1ccccc1,–,–,Active,–,–,–
CCOC(=O)OC(C)OC(=O)CNC(=O)[C@@H](CSSC[C@@H](N)CCSC)Cc1ccccc1.O=C(O)/C=C/C(=O)O (some centres undefined),–,–,–,–,–,Activity (Mus musculus [21]): inactive; Activity (Mus musculus [22]): Active; Activity (Mus musculus [23]): 31%; Activity (Mus musculus [24]): Active; Activity (Mus musculus [26]): 62%
